Data published in ChEMBL document CHEMBL4425113, “Chromenopyrazole, a Versatile Cannabinoid Scaffold with in Vivo Activity in a Model of Multiple Sclerosis” (J Med Chem, 2016).
Calls of active or inactive are those of the source. The calls are words filed in the database; no cut-off is given here.

Columns and labels:
Cannabinoid receptor 1 = Cannabinoid receptor 1 (Homo sapiens, UniProt P21554); assay: biochemical; format: cell-based, HEK293
Cannabinoid receptor 2 [1] = molecular target: T1, Cannabinoid receptor 2 (Homo sapiens, UniProt P34972); assay: Displacement of [3H]-CP55940 from human CB2 receptor expressed in HEK293 cell membranes after 90 mins by liquid scintillation counting method
T1 sequence (P34972 whole entry): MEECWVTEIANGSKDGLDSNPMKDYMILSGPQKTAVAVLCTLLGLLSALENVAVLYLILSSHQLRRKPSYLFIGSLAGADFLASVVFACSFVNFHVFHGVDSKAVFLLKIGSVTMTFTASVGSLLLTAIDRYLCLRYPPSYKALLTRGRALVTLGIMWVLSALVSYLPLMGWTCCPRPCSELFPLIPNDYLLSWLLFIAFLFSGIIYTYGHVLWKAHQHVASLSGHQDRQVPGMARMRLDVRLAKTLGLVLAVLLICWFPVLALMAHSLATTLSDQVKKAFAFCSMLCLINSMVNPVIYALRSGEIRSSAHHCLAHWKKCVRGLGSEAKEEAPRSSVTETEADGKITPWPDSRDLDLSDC

Homo sapiens = species: Homo sapiens; assay: Selectivity ratio of Ki for human CB1 receptor to Ki for human CB2 receptor
Method in brief: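 Membranes from cells transfected with hCB1 (8 μg/well; Tris 50 mM, MgCl2 5 mM, EDTA 2.5 mM, BSA 0.5 mg/mL, pH 7.4) or hCB2 (4 μg/well; EGTA 2.5 mM, BSA 1 mg/mL, pH 7.5); [3H]CP55940, 90 min at 30 °C. […] Nonspecific binding 10 μM WIN55212-2; GF/C filtration, scintillation; ≥3 experiments in triplicate.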

Cannabinoid receptor 2 [2] = molecular target: T1, Cannabinoid receptor 2; assay: Agonist activity at human CB2 receptor expressed in HEK293 cell membranes assessed as inhibition of forskolin-stimulated cAMP accumulation at 200 nM after 60 mins by HTRF assay; format: functional, cell-based
Method in brief: (§1)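 HEK293 cells stably expressing hCB2, 5.000 cells/well, forskolin-stimulated; Lance-Ultra TR-FRET cAMP kit, 60 min room temperature with HTRF reagents; 665/620 nm ratio converted to cAMP via standard curve; forskolin level set to 100%.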

Cannabinoid receptor 2 [3] = molecular target: T1, Cannabinoid receptor 2; assay: Agonist activity at human CB2 receptor expressed in HEK293 cell membranes assessed as inhibition of forskolin-stimulated cAMP accumulation at 1 uM after 60 mins by HTRF assay; format: functional, cell-based
Method in brief: as §1

Cannabinoid receptor 2 [4] = molecular target: T1, Cannabinoid receptor 2; assay: Agonist activity at human CB2 receptor expressed in HEK293 cell membranes assessed as inhibition of forskolin-stimulated cAMP accumulation after 60 mins by HTRF assay; format: functional, cell-based
Cannabinoid receptor 2 [5] = molecular target: T1, Cannabinoid receptor 2; assay: Agonist activity at human CB2 receptor expressed in HEK293 cell membranes assessed as induction of [35S]-GTPgammaS binding after 60 mins by liquid scintillation spectrometric method; format: functional
[6] = Binding affinity to PDEA modified AGP (unknown origin) at 40 uM by surface plasmon resonance method; format: ADME; settings: human, isolated protein
Mus musculus = assay: Antiinflammatory activity in TMEV-induced SJL/J mouse demyelinating disease model assessed as reduction of microglial activation by measuring […] in Iba-1 expression at 5 mg/kg, ip administered for 7 days by fluorescence assay; format: functional, organism-based
Method in brief: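 Female SJL/J mice, 12 weeks, inoculated intracerebrally (right hemisphere) with TMEV DA strain; sham get vehicle. Compound 5 mg/kg i.p. daily for 7 days, vehicle 10% DMSO in PBS. Perfused brains PFA-fixed; sections stained anti-Iba1 (1:1,000) plus Alexa secondary; confocal fluorescence intensity, 6 sections/animal, ≥5 animals/group; Kruskal–Wallis test.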

Sequence of Cannabinoid receptor 1 (P21554 whole entry): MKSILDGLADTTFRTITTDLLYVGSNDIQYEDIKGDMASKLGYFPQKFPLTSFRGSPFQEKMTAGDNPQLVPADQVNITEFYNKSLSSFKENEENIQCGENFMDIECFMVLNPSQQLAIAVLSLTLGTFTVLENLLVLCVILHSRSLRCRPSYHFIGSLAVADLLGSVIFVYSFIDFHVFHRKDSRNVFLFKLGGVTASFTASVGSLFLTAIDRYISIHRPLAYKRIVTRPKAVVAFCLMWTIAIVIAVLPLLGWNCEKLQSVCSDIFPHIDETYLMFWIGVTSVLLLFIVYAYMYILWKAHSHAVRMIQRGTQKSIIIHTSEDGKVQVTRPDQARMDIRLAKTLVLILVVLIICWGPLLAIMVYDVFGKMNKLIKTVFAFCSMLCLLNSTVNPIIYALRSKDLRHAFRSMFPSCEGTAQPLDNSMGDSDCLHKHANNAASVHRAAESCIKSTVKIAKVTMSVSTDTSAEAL

CCCCCCC(C)(C)c1cc(OC)c2c(c1)OC(C)(C)c1cnoc1-2
Ki (Cannabinoid receptor 1): > 40000 nM
Ki (Cannabinoid receptor 2 [1]): 12.8 nM
Ratio Ki (Homo sapiens): > 3100
inhibition (Cannabinoid receptor 2 [2]): Active
inhibition (Cannabinoid receptor 2 [3]): Active
Emax (Cannabinoid receptor 2 [4]): 101%
IC50 (Cannabinoid receptor 2 [4]): 4.2 nM
Emax (Cannabinoid receptor 2 [5]): 98%
PB [6]: Active
Activity (Mus musculus): Active
